# Measurements reported in ChEMBL document CHEMBL1795332, “Renin inhibitors for the treatment of hypertension: design and optimization of a novel series of pyridone-substituted piperidines” (Bioorg Med Chem Lett, 2011).
# Assays:
# Renin [1] = target: T1, Renin (Homo sapiens, UniProt P00797); assay: Inhibition of renin in human plasma using Q-FRET substrate pretreated for 10 mins before substrate addition measured after 1 hr
# T1 sequence (P00797 whole entry): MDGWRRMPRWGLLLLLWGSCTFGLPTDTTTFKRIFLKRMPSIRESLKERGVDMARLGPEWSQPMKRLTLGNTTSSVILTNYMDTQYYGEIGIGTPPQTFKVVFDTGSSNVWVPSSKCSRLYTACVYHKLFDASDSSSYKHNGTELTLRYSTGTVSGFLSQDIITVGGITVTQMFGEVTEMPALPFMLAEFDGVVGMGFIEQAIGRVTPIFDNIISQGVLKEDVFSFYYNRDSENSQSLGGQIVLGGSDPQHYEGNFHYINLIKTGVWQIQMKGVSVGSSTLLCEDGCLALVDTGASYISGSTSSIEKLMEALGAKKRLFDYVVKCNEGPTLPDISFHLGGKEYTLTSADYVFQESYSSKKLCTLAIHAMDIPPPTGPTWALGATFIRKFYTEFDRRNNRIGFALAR
# Rattus norvegicus [2] = assay: Cardiotoxicity in cardiac electrophysiology rat model assessed as prolongation of PR intervals at 10 mg/kg, iv after 0.5 hrs relative to baseline; type: toxicity, organism-based, Heart; set-up: dose 10 mg/kg, route intravenous; details: in vivo
# Outline: (§1)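 Rat electrophysiology model dosed at 10 mpk over 0.5 h. PR and QRS prolongation expressed as percentage change from baseline; plasma concentration (µM) recorded.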
# [3] = Oral bioavailability in Sprague-Dawley rat at 20 mg/kg; type: ADME, organism-based; details: in vivo
# CYP3A4 [4] = target: T2, CYP3A4 (Homo sapiens, UniProt P08684); assay: Reversible inhibition of CYP3A4 assessed as conversion of testosterone to 6-beta-hydroxytestosterone at 10 uM relative to control; type: ADME; details: probe testosterone
# Canis familiaris [5] = assay: Cardiotoxicity in anesthetized, vagotomized and ventilated Mongrel dog assessed as prolongation of QTc intervals at 10 mg/kg, iv after 1.5 hrs relative to baseline; type: toxicity, organism-based, Canis lupus familiaris; set-up: dose 10 mg/kg, route intravenous; details: in vivo
# Outline: (§2)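 Anesthetized, vagotomized, ventilated mongrel dogs received an iv infusion of 10 mpk over 1.5 h. QTc, PR and QRS intervals were recorded as percentage change from baseline, and plasma concentration (µM) was measured.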
# Canis familiaris [6] = assay: Cardiotoxicity in anesthetized, vagotomized and ventilated Mongrel dog assessed as prolongation of QRS intervals at 10 mg/kg, iv after 1.5 hrs relative to baseline; type: toxicity, organism-based, Canis lupus familiaris; set-up: dose 10 mg/kg, route intravenous; details: in vivo; outline: as §2
# CYP3A4 [7] = target: T2, CYP3A4; assay: Time dependent inhibition of CYP3A4 assessed as conversion of testosterone to 6-beta-hydroxytestosterone at 10 uM relative to control; type: ADME; details: probe testosterone
# Outline: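 Rate of CYP3A4 conversion of testosterone (250 μM) to 6-β-hydroxytestosterone measured before and after a 30 min incubation with compound at 10 μM (in DMSO). Difference expressed as % loss.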
# Renin [8] = target: T1, Renin; assay: Inhibition of human recombinant renin using Q-FRET substrate after 3 hrs by fluorescence assay
# [9] = Plasma concentration in anesthetized, vagotomized and ventilated Mongrel dog at 10 mg/kg, iv after 1.5 hrs; type: ADME, organism-based, Canis lupus familiaris; set-up: dose 10 mg/kg, route intravenous; outline: as §2
# Canis familiaris [10] = assay: Cardiotoxicity in anesthetized, vagotomized and ventilated Mongrel dog assessed as prolongation of PR intervals at 10 mg/kg, iv after 1.5 hrs relative to baseline; type: toxicity, organism-based, Canis lupus familiaris; set-up: dose 10 mg/kg, route intravenous; details: in vivo; outline: as §2
# [11] = Plasma concentration in cardiac electrophysiology rat model at 10 mg/kg, iv after 0.5 hrs; type: ADME, organism-based; set-up: dose 10 mg/kg, route intravenous; outline: as §1
# Rattus norvegicus [12] = assay: Cardiotoxicity in cardiac electrophysiology rat model assessed as prolongation of QRS intervals at 10 mg/kg, iv after 0.5 hrs relative to baseline; type: toxicity, organism-based, Heart; set-up: dose 10 mg/kg, route intravenous; details: in vivo; outline: as §1
# [13] = target: Voltage-gated inwardly rectifying potassium channel KCNH2 (Homo sapiens, UniProt Q12809); assay: Inhibition of human ERG
# [14] = Clearance in Beagle dog at 3 mg/kg, po and 1 mg/kg, iv; type: ADME, organism-based, Canis lupus familiaris; details: in vivo
# [15] = Volume of distribution at steady state in Beagle dog at 3 mg/kg, po and 1 mg/kg, iv; type: ADME, organism-based, Canis lupus familiaris; details: in vivo, read-out: Vdss
# Cytochrome P450 3A4 [16] = target: T3, Cytochrome P450 3A4 (Homo sapiens, UniProt P08684); assay: Time dependent inhibition of CYP3A4 assessed as conversion of testosterone to 6-beta-hydroxytestosterone preincubated for 30 mins; type: ADME
# Outline: (§3)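 Time-dependent CYP3A4 inhibition (testosterone to 6-β-hydroxytestosterone).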
# Cytochrome P450 3A4 [17] = target: T3, Cytochrome P450 3A4; assay: Reversible inhibition of CYP3A4 assessed as conversion of testosterone to 6-beta-hydroxytestosterone; type: ADME
# Rattus norvegicus [18] = assay: Antihypertensive activity in double transgenic rat model assessed as duration in reduction of blood pressure at 10 mg/kg, po; type: functional
# [19] = AUC in Beagle dog at 3 mg/kg, po; type: ADME, organism-based, Canis lupus familiaris; set-up: dose 3 mg/kg, route oral; details: plasma
# Liver microsomes [20] = assay: Covalent binding in human liver microsomes assessed per mg of protein at 10 uM after 60 mins in presence of NADPH; type: ADME, Microsome; details: 1 h
# Outline: (§4)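 Test compound at 10 μM was incubated for 60 min (n = 3) with human liver microsomes at 1 mg protein/mL, with or without 1 mM NADPH. Covalent binding reported as pmole eq/mg at 1 h.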
# [21] = Clearance in Sprague-Dawley rat at 20 mg/kg, po and 5 mg/kg, iv; details: in vivo
# [22] = Oral bioavailability in Beagle dog at 3 mg/kg; type: ADME, organism-based, Canis lupus familiaris; details: in vivo
# Rattus norvegicus [23] = assay: Antihypertensive activity in double transgenic rat model assessed as reduction of blood pressure at 10 mg/kg, po; type: functional
# [24] = Clearance in cynomolgus monkey at 3 mg/kg, po and 1 mg/kg, iv; type: ADME, organism-based, Macaca fascicularis; details: in vivo
# [25] = Half life in Beagle dog at 3 mg/kg, po and 1 mg/kg, iv; type: ADME, organism-based, Canis lupus familiaris; details: in vivo
# [26] = Volume of distribution at steady state in Sprague-Dawley rat at 20 mg/kg, po and 5 mg/kg, iv; details: in vivo, read-out: Vdss
# Liver microsomes [27] = assay: Covalent binding in human liver microsomes assessed per mg of protein at 10 uM after 60 mins in absence of NADPH; type: ADME, Microsome; details: 1 h; outline: as §4
# [28] = Half life in Sprague-Dawley rat at 20 mg/kg, po and 5 mg/kg, iv; details: in vivo
# [29] = Volume of distribution at steady state in cynomolgus monkey at 3 mg/kg, po and 1 mg/kg, iv; type: ADME, organism-based, Macaca fascicularis; details: in vivo, read-out: Vdss
# [30] = AUC in Sprague-Dawley rat at 20 mg/kg, po; type: ADME, organism-based; set-up: dose 20 mg/kg, route oral; details: plasma
# [31] = Oral bioavailability in cynomolgus monkey at 3 mg/kg; type: ADME, organism-based, Macaca fascicularis; details: in vivo
# Cytochrome P450 3A4 [32] = target: T3, Cytochrome P450 3A4; assay: Time dependent inhibition of CYP3A4 assessed as conversion of testosterone to 6-beta-hydroxytestosterone; type: ADME; outline: as §3
# [33] = AUC in cynomolgus monkey at 3 mg/kg, po; type: ADME, organism-based, Macaca fascicularis; set-up: dose 3 mg/kg, route oral; details: plasma
# [34] = Half life in cynomolgus monkey at 3 mg/kg, po and 1 mg/kg, iv; type: ADME, organism-based, Macaca fascicularis; details: in vivo
# [35] = target: Sodium channel protein type 5 subunit alpha (Homo sapiens, UniProt Q14524); assay: Inhibition of human Nav1.5
# [36] = target: Voltage-dependent L-type calcium channel subunit alpha-1C (Homo sapiens, UniProt Q13936); assay: Inhibition of human Cav1.2
# [37] = Oral bioavailability in Sprague-Dawley rat at 30 mg/kg; type: ADME, organism-based; details: in vivo
# [38] = Oral bioavailability in Sprague-Dawley rat at 3 mg/kg; type: ADME, organism-based; details: in vivo
# [39] = Solubility of the compound in water; type: physicochemical; details: buffer
# T3 sequence (P08684 whole entry): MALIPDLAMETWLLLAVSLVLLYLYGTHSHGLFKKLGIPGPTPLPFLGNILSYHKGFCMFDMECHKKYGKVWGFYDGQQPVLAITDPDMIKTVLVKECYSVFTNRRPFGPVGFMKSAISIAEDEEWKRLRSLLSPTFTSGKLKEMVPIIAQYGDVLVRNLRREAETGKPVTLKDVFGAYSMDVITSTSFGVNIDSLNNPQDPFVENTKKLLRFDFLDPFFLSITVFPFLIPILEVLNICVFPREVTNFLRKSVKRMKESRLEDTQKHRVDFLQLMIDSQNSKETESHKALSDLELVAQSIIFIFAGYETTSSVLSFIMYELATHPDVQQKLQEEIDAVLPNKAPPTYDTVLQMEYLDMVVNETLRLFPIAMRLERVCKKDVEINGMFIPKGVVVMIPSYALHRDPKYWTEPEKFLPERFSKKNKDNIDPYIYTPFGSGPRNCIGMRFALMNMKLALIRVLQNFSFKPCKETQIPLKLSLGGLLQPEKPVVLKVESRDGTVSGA
# T2 sequence (P08684 whole entry): as above
# Chain of Voltage-gated inwardly rectifying potassium channel KCNH2 (Q12809 whole entry): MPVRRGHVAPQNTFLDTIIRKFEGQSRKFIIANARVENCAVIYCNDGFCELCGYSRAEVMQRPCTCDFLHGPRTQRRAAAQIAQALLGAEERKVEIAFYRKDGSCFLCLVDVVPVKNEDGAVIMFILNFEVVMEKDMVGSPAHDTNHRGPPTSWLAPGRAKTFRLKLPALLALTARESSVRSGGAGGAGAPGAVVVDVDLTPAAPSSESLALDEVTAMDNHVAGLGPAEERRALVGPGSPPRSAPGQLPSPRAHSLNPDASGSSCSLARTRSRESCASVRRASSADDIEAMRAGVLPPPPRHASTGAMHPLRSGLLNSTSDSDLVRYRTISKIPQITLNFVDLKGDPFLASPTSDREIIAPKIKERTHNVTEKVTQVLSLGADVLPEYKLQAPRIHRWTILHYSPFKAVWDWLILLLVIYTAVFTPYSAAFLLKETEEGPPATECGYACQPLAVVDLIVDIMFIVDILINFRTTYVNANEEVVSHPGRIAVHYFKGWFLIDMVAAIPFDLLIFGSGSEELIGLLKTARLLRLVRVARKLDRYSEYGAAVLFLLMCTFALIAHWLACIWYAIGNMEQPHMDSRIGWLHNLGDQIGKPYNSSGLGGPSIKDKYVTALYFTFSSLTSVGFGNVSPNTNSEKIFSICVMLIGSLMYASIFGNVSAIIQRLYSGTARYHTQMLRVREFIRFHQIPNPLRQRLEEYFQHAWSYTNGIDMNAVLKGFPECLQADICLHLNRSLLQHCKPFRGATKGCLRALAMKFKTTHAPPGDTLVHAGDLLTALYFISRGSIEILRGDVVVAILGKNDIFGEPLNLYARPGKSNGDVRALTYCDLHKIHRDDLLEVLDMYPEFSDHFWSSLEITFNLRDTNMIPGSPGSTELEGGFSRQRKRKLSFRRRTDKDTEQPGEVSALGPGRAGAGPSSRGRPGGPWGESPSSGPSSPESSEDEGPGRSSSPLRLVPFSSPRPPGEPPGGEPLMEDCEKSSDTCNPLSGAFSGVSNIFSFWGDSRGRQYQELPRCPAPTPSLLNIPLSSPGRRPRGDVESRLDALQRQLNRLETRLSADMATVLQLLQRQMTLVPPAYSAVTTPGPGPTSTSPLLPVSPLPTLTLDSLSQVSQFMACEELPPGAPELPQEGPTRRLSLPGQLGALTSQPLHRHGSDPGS
# Chain of Sodium channel protein type 5 subunit alpha (Q14524 whole entry): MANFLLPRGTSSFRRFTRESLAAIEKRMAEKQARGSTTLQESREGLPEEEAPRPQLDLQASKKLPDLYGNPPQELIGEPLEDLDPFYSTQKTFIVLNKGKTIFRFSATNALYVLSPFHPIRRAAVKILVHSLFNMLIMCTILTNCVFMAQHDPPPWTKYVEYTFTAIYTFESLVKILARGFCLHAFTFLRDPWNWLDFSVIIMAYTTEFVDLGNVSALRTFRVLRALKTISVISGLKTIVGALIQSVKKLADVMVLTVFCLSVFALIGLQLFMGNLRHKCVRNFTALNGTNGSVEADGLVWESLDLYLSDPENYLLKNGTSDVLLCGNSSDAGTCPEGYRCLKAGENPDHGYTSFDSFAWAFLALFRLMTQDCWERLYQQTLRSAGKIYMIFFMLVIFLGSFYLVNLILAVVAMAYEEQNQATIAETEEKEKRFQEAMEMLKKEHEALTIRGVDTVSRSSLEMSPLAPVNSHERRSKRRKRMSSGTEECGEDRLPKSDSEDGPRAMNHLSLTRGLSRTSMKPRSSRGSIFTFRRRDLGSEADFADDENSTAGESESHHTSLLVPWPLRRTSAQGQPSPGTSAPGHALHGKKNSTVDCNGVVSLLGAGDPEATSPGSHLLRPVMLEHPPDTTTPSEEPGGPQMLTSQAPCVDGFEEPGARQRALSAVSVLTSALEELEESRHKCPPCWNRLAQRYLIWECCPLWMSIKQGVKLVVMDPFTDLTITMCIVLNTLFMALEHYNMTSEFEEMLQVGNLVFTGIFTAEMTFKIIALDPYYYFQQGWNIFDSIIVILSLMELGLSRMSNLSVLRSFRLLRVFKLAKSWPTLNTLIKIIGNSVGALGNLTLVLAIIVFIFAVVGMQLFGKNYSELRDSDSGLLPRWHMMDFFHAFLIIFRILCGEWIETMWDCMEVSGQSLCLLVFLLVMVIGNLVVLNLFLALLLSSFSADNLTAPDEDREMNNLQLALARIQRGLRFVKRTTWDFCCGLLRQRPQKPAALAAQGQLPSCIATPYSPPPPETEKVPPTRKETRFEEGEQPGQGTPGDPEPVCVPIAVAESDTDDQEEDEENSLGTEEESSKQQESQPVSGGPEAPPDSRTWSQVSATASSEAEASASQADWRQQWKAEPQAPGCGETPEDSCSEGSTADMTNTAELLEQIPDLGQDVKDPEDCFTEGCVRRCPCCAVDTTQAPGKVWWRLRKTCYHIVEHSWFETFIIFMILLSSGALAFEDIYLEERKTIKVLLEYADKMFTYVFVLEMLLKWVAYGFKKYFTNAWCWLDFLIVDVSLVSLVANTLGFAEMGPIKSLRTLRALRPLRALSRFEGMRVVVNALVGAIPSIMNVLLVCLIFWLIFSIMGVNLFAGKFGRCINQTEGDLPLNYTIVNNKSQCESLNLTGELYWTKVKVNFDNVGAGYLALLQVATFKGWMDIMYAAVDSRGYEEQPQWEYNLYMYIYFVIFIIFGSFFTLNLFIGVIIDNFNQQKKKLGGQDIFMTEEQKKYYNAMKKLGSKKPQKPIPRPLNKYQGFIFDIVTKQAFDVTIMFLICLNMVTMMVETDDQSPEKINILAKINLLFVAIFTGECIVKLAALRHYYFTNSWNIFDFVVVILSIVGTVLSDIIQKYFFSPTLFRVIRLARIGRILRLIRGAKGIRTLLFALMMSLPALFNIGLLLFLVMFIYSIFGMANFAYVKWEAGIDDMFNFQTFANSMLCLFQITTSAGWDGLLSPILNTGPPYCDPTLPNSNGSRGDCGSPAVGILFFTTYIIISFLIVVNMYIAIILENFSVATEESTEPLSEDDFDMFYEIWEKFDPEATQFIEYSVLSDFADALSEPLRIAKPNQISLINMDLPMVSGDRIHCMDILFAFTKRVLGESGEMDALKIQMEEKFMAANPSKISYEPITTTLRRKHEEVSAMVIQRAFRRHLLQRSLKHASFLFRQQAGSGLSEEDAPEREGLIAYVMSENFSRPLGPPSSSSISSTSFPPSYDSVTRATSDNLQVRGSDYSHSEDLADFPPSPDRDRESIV
smiles,measurement,setting,value
COCCCc1cc(Cl)c(Cl)c(CN(C(=O)[C@H]2CNCC[C@@H]2c2ccn(C)c(=O)c2)C2CC2)c1,IC50,Renin [1],1.3 nM
same,Activity,Rattus norvegicus [2],35%
same,bioavailability,[3],24%
same,activity % at 10 µM,CYP3A4 [4],53%
same,Activity,Canis familiaris [5],10%
same,Activity,Canis familiaris [6],33%
same,inhibition at 10 µM,CYP3A4 [7],16%
same,IC50,Renin [8],0.3 nM
same,concentration at 1.5 h,[9],15 µM
same,Activity,Canis familiaris [10],50%
same,concentration at 0.5 h,[11],7.4 µM
same,Activity,Rattus norvegicus [12],54%
same,Ki,[13],4800 nM
COCCCc1cc(CN(C(=O)[C@H]2CNCC[C@@H]2c2ccn(C)c(=O)c2)C2CC2)cc(Br)c1C,clearance,[14],16 mL/min/kg
same,Vd,[15],4.5 L/kg
same,IC50,Cytochrome P450 3A4 [16],16000 nM
same,IC50,Cytochrome P450 3A4 [17],6500 nM
same,Time,Rattus norvegicus [18],24 h
same,IC50,Renin [1],2.4 nM
same,Activity,Rattus norvegicus [2],16%
same,bioavailability,[3],30%
same,AUC,[19],2.1 µM·h
same,Activity,Liver microsomes [20],34.5 pmolequiv
same,activity % at 10 µM,CYP3A4 [4],22%
same,clearance,[21],67 mL/min/kg
same,bioavailability,[22],36%
same,Activity,Rattus norvegicus [23],35 mmHg
same,clearance,[24],14 mL/min/kg
same,Activity,Canis familiaris [5],0%
same,half-life,[25],13.7 h
same,Vd,[26],17 L/kg
same,Activity,Canis familiaris [6],4%
same,Activity,Liver microsomes [27],8.3 pmolequiv
same,inhibition at 10 µM,CYP3A4 [7],0%
same,half-life,[28],5.2 h
same,IC50,Renin [8],1 nM
same,concentration at 1.5 h,[9],9.3 µM
same,Vd,[29],4.8 L/kg
same,Activity,Canis familiaris [10],5%
same,AUC,[30],4.2 µM·h
same,bioavailability,[31],14%
same,IC50,Cytochrome P450 3A4 [32],20000 nM
same,concentration at 0.5 h,[11],7.9 µM
same,Activity,Rattus norvegicus [12],14%
same,AUC,[33],0.9 µM·h
same,Ki,[13],18000 nM
same,half-life,[34],7.8 h
COCCCn1cc(CN(C(=O)[C@H]2CNCC[C@@H]2c2ccn(C)c(=O)c2)C2CC2)c2ccccc21,IC50,Renin [1],5.2 nM
same,Activity,Rattus norvegicus [2],23%
same,Activity,Canis familiaris [5],6%
same,Activity,Canis familiaris [6],12%
same,inhibition at 10 µM,CYP3A4 [7],45%
same,IC50,Renin [8],2.3 nM
same,concentration at 1.5 h,[9],25 µM
same,Activity,Canis familiaris [10],14%
same,IC50,[35],> 30000 nM
same,IC50,[36],> 30000 nM
same,bioavailability,[37],8%
same,concentration at 0.5 h,[11],12.7 µM
same,Activity,Rattus norvegicus [12],30%
Cn1ccc([C@H]2CCNC[C@@H]2C(=O)N(Cc2c[nH]c3cccc(F)c23)C2CC2)cc1=O,bioavailability,[38],0%
same,IC50,Renin [1],8.4 nM
same,activity % at 10 µM,CYP3A4 [4],74%
same,inhibition at 10 µM,CYP3A4 [7],0%
same,IC50,Renin [8],12 nM
same,Ki,[13],> 29000 nM
COCCCc1cc(CN(C(=O)[C@H]2CNCC[C@@H]2c2ccn(C)c(=O)c2)C2CC2)cc(Br)c1C.Cl,solubility,[39],soluble
Cn1ccc([C@H]2CCNC[C@@H]2C(=O)N(Cc2cn(Cc3cccnc3)c3cccc(F)c23)C2CC2)cc1=O,bioavailability,[38],0%
same,IC50,Renin [1],2 nM
same,activity % at 10 µM,CYP3A4 [4],61%
same,inhibition at 10 µM,CYP3A4 [7],44%
same,IC50,Renin [8],0.88 nM
same,Ki,[13],12000 nM
Cn1ccc([C@H]2CCNC[C@@H]2C(=O)N(Cc2cn(Cc3ccncc3)c3cccc(F)c23)C2CC2)cc1=O,bioavailability,[38],0%
same,IC50,Renin [1],0.53 nM
same,activity % at 10 µM,CYP3A4 [4],44%
same,inhibition at 10 µM,CYP3A4 [7],29%
same,IC50,Renin [8],0.24 nM
same,Ki,[13],15000 nM
